The list is not random: actives were taken first. Their share in the collection is about 2.3%.
TRPC4 inh: blocks the mouse TRPC4 cation channel; Q9QUQ5; HEK293 TRPC4beta/mu-opioid, DAMGO-evoked Fluo4 calcium flux; stronger effect = lower value; B-score at 10 µM; 300,000 compounds, 0.39% hits;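 active = B-score over 3 SD under the library average, no early fluorescence shift, positive overall ratio signal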
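Assay system: Stable TRPC4beta/mu-opioid receptor HEK293 cells | Reagent: DAMGO in two steps, submaximal then maximal | Compound dosing: Single concentration per test compound | Signal: Fluo4 Ca2+ flux fluorescence | Evaluation: Per-well B score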
TRPC4 agonist: activators of mouse TRPC4 channel; Q9QUQ5; HEK293 TRPC4beta/mu-opioid, Fluo4 calcium fluorescence; stronger effect = higher value; B-score at 10 µM; 310,000 compounds, 0.49% hits; AID 2237;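 active = B-score above 5 SD of library B-scores, and initial fluorescence ratio not above library mean plus 5 SD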;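 also: positive B-score marks a calcium rise read as TRPC4 activation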
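System: HEK293 cells stably co-expressing mouse TRPC4beta and mu-opioid receptor; Schedule: Fluo4 dye loading 45 min at room temperature, 110 s recording; Detection: Fluo4 fluorescence, kinetic; Evaluation: B-scored integrated calcium fluorescence ratio; Controls: buffer (low) and maximal DAMGO (high).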
TRPC4 potent: TRPC4 (mouse) allosteric potentiation; Q9QUQ5; HEK293 TRPC4beta/mu-opioid, DAMGO EC20, Fluo-4 Ca2+ flux; stronger effect = higher value; 310,000 compounds, 0.42% hits; B-score at 10 µM; AID 2227;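 active = B-score of calcium response area above 5 SD of library B-scores, with initial fluorescence ratio within 5 SD of library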;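 also: B-score of integrated fluorescence ratio over time as area under calcium response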
TRPC6 inhibitor: inhibitors of mouse TRPC6 channel. Q61143. HEK293-TRPC6, membrane potential dye, ACh-evoked depolarization; stronger effect = lower value. B-score at 10 µM. 310,000 compounds, 1.1% hits;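 active = B-score under library mean minus 3 SD, initial fluorescence not abnormally high, positive integrated signal ratio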;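 also: B-score derived from integrated fluorescence ratio over the kinetic read; more negative B-score means stronger inhibition of depolarization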
Target sequence (Q61143 whole entry, looked up): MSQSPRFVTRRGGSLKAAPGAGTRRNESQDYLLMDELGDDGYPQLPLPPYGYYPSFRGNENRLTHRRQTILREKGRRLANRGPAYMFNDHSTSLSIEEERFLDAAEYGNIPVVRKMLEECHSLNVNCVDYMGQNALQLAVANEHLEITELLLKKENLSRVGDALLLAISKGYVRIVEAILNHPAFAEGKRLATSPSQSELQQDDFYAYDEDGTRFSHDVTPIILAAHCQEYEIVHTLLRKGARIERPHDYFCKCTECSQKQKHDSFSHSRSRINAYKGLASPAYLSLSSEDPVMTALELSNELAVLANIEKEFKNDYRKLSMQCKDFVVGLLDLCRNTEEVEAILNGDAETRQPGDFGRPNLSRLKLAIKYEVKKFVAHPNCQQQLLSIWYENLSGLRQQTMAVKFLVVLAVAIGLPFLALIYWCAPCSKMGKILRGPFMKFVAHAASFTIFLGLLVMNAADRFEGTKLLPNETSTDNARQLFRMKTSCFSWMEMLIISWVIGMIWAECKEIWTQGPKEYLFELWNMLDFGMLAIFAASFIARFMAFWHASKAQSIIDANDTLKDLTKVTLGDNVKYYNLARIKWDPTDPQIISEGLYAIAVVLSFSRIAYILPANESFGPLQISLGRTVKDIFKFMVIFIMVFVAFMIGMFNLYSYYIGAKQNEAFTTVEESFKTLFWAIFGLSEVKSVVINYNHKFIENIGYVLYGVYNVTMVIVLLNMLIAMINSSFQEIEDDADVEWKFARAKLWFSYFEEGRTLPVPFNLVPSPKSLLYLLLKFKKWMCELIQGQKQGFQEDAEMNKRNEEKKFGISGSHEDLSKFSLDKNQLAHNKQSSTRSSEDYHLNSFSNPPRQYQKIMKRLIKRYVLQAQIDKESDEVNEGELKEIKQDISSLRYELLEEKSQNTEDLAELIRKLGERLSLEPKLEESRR
TRPC6 act: activates the mouse TRPC6 cation channel. HEK293-TRPC6 membrane potential dye fluorescence; stronger effect = higher value. B-score at 10 µM. 310,000 compounds, 0.13% hits. AID 2550;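 active = B-score of the integrated fluorescence ratio above library mean plus 3 SD, and starting fluorescence ratio within library mean plus 5 SD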;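 also: higher score means more depolarization so channel activation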
Active calls of the source: *; i = inactive.

SMILES | TRPC4 inh | TRPC4 agonist | TRPC4 potent | TRPC6 inhibitor | TRPC6 act
CCSc1nc2c(c(=O)n1Cc1ccccc1)SC(C)C2 (stereo not given) | -6* | i | i | i | i
CC1CCCN(C(=O)Cn2nnc(-c3ccc(S(C)(=O)=O)cc3)n2)C1 (stereo not given) | i | i | i | i | i
CSc1c(C#N)sc(=S)n1-c1ccc(C)cc1 | -7* | i | i | i | i
CC(C)(C)c1ccccc1OCC(=O)NCCCn1ccnc1 | i | 55* | i | i | i
Cc1c(Cl)cccc1NC(=S)N1CCC(N(C)CC2CCCO2)CC1 (stereo not given) | i | i | i | i | i
CC(C)n1nc(C(=O)Nc2nc3ccccc3[nH]2)c2ccccc2c1=O | i | i | i | i | i
COc1ccc(CNCCC2(Cc3ccccc3)CC(C)N(C)CC2C)cc1OC (stereo not given) | i | i | i | i | i
COc1cccc(N2C(=NC(=O)c3ccccc3)SC3CS(=O)(=O)CC32)c1 (stereo not given) | i | i | i | i | i
Cc1nc(NCCc2cnc[nH]2)c2oc3ccccc3c2n1 | i | 82* | i | i | i
COc1cc(CN2CCN(Cc3ccc(SC)cc3)CC2)cc(OC)c1O | i | i | i | i | i
CN(Cc1ccccc1)C(=O)C1CCCN(Cc2cccc(Cl)c2)C1 (stereo not given) | -8* | i | i | i | i
CCN(CC)CCN1C(=O)C2C(C(=O)Nc3cc(C)cc(C)c3)C3C=CC2(O3)C1C(=O)NC1CCCCC1 (stereo not given) | i | 47* | i | i | i
O=C(CN1CCN(c2ccc([N+](=O)[O-])cc2)CC1)c1ccccc1 | i | i | 11* | i | i
O=c1ccc(-c2nc3cc(Cl)ccc3n2Cc2ccccc2)c[nH]1 | i | i | 10* | i | i
CCN(CC)c1ccc(S(=O)(=O)N2CCOCC2)cc1NC(=O)COC(=O)c1cccnc1SC | i | i | i | i | i
COCC(C)NC(=O)COCc1cc(-c2ccc3c(c2)OCO3)on1 (stereo not given) | i | i | i | i | i
OCCCC1CCCN(Cc2cn[nH]c2-c2ccc(F)cc2F)C1 (stereo not given) | i | i | i | i | i
Cn1c(=O)c(C=Nc2ccccc2)c(O)c2ccccc21 | i | i | i | i | i
CCOc1c(Cl)cc(CNCC(C)C)cc1OC | i | i | i | i | i
CCOCCCNC(=O)/C(C#N)=C/c1ccc(Cl)c([N+](=O)[O-])c1 | i | i | 18* | i | i
C=CCNC(=S)N1CCN(C2CCCCC2)CC1 | i | i | 32* | i | i
Nc1nc2ccccc2n1CCOc1ccc(Br)cc1 | i | i | i | i | i
CN(C)CCNc1oc(COc2cccc(Cl)c2)nc1C#N | i | i | i | i | i
COc1cccc(CNC(=O)COC(=O)C2CC3CCCC(C2)C3=O)c1 (stereo not given) | i | i | i | i | i
Cc1nc(-c2ccc(-n3nncc3-c3ccco3)cc2)cs1 | i | i | i | i | i
SMILES | TRPC4 inh | TRPC4 agonist | TRPC4 potent | TRPC6 inhibitor | TRPC6 act
COc1ccc(C2CC2/C(=N/O)c2ccccc2)cc1 (stereo not given) | -8* | i | i | i | i
CCN1CCN(S(=O)(=O)c2ccc(Cl)c(C(=O)Nc3nnc(C)s3)c2)CC1 | i | 50* | i | i | i
Cc1ccccc1N(C(=O)c1snc(C(N)=O)c1N)C(C(=O)NC1CCCC1)c1ccco1 (stereo not given) | -8* | i | i | i | i
CN1CCN(c2nc3c(c(=O)n(C)c(=O)n3C)n2CC(=O)C23CC4CC(CC(C4)C2)C3)CC1 | -6* | i | i | i | i
COc1ccc(CNC(=O)c2cc3c(=O)n4cccc(C)c4nc3n(CC3CCCO3)c2=N)cc1 (stereo not given) | i | i | i | i | i
Cc1ccc(Nc2cc(C)nc3ccc(C)cc23)cc1 | -6* | i | i | i | i
CCc1ccccc1NC1=CC(=O)CC(C)(C)C1 | i | i | i | i | i

Bioassay records as filed in PubChem BioAssay.
